pIC50: −log10 of the molar value.

Experiment [1] concerns the target Human immunodeficiency virus type 1 reverse transcriptase (Human immunodeficiency virus 1, UniProt Q72547). The experiment can be described thus: Inhibition of wild type HIV1 RT polymerase by SPA.
The target in experiment [2] is Human immunodeficiency virus type 1 reverse transcriptase (Human immunodeficiency virus 1, UniProt Q72547, K103N). The experiment can be described thus: Inhibition of HIV1 RT polymerase K103N mutant by SPA.
In experiment [3] the target is Human immunodeficiency virus type 1 reverse transcriptase (Human immunodeficiency virus 1, UniProt Q72547, Y181C). The experiment can be described thus: Inhibition of HIV1 RT polymerase Y181C mutant by SPA.
Experiment [4] deals with Human immunodeficiency virus 1. Description: Antiviral activity against wild type HIV1 infected in human MT4 cells after 72 hrs in presence of 10% fetal bovine serum. Type of experiment: functional. Particulars: Human immunodeficiency virus 1, MT4, 72 h; read-out: CIC95. The method in brief:
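MT-4 human T-lymphoid cells in RPMI 1640 with 10% FBS. CIC95 is the concentration that inhibits viral spread by >95%. Values are either geometric means of two determinations or given with standard deviations for n > 3 or n > 50.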

For experiment [5], the system named is Human immunodeficiency virus 1. The experiment can be described thus: Antiviral activity against HIV1 with reverse transcriptase K103N mutant infected in human MT4 cells after 72 hrs in presence of 10% fetal bovine serum. It is filed as functional. The settings on record: Human immunodeficiency virus 1, MT4, 72 h; read-out: CIC95. In short, it runs like this:
(§1)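 Mutant HIV-1 spread was assayed in MT-4 human T-lymphoid cells kept in RPMI 1640 with 10% FBS. CIC95 is the concentration that inhibits viral spread by >95%. Values are geometric means of two determinations, or mean with standard deviation where n > 3. Cytotoxicity was checked up to an assay limit of 8.3 µM.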

Experiment [6] has as its system Human immunodeficiency virus 1. Description: Antiviral activity against wild type HIV1 infected in human MT4 cells after 72 hrs in presence of 50% normal human serum. It is filed as functional. Particulars: Human immunodeficiency virus 1, MT4, 72 h; read-out: CIC95. In short, it runs like this: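 MT-4 human T-lymphoid cells in RPMI 1640 with 50% NHS. CIC95 is the concentration that inhibits viral spread by >95%. Values are either geometric means of two determinations or given with standard deviations for n > 3 or n > 50.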

Experiment [7] deals with Human immunodeficiency virus 1. Description: Antiviral activity against HIV1 with reverse transcriptase Y181C mutant infected in human MT4 cells after 72 hrs in presence of 10% fetal bovine serum. Type of experiment: functional. Particulars: Human immunodeficiency virus 1, MT4, 72 h; read-out: CIC95. In short, it runs like this: as §1

As a reminder, the pIC50 is −log10 of the IC50, conventionally taken in molar units. Read a high pIC50 as a small IC50. As for `N#Cc1cc(Cl)cc(Oc2cc(OCc3n[nH]c4cccnc34)ccc2Cl)c1`, the pIC50 in experiment [1] is 8.44; in experiment [2] it was 7.40; in experiment [3] it was 6.13. In addition, the IC95 was determined as 307 nM in experiment [4], 2770 nM in experiment [5] and 922 nM in experiment [6].

Regarding `N#Cc1cc(Cl)cc(Oc2cc(OCc3n[nH]c4cnccc34)ccc2Cl)c1`, the negative-log IC50 (pIC50) in experiment [1] is 9.10; in experiment [2] it was 8.89; in experiment [3] it was 8.41. Moreover, the IC95 in experiment [4] stood at 10.8 nM; in experiment [5], 34.2 nM; in experiment [7], 31 nM; in experiment [6] it was 34 nM.

On to `O=C1Nc2ccc(Cl)cc2[C@@](C#CC2CC2)(C(F)(F)F)O1` [EFAVIRENZ], for which the IC95 in experiment [4] is 4.6 nM; in experiment [5], 245 nM; in experiment [7] it was 87 nM; in experiment [6] it was 42 nM.

The values above are taken from ChEMBL document CHEMBL1140177 (J Med Chem, 2008).
